Screening results deposited in PubChem by The Scripps Research Institute Molecular Screening Center.
Most compounds without a hit are left out; they make up all but 3.3% or so of the library.
mABHD4 FP = ABHD4 inhibitors, primary screen, biochemical, fluorescence polarization, mouse | (Lyso)-N-acylphosphatidylethanolamine lipase (Mus musculus), Q8VD66 | purified mABHD4, FP-Rh probe fluorescence polarization | inhibition, % at 8.92 µM | 370,000 tested, 0.54% active | AID 720543, 2013;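 active = inhibition exceeding the mean over every tested compound plus 3 SD, cut at about 30% in these data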;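 also: 0% = plate median of compound wells and 100% = S159A mutant with DMSO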
Target sequence (Q8VD66 whole entry, looked up): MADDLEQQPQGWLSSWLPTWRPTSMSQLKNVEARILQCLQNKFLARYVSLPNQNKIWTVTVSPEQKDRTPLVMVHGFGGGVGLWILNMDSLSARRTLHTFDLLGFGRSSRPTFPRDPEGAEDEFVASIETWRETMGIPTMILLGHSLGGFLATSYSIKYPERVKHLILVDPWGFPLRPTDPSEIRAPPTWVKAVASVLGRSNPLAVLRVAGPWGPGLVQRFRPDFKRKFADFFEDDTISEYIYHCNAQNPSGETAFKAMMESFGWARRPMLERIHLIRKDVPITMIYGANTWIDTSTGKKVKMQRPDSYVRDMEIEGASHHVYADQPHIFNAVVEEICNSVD
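Test system: mouse ABHD4 enzyme, wild type. Reagent: FP-Rh fluorescent activity-based probe, added after compound pre-incubation. Timing: pre-incubation 45 min, probe exposure 60 min, at 25 °C. Technique: FP readout, ex 525 nm / em 598 nm. Benchmarks: high control S159A mutant with DMSO, low control median of compound wells.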
rCAG binder = binders of r(CAG) RNA repeats, primary screen, biochemical, fluorescence; r(CAG) RNA repeat, TO-PRO-1 dye displacement fluorescence; 370,000 tested, 1.3% active; inhibition, % at 3 µM;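 active = inhibition above the plate cutoff, the mean of all test compounds on that plate plus 3 SD, cut at about 35% in these data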;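 also: 0% = DMSO alone and 100% = 100 µM mitoxantrone as full dye displacement; higher means more dye released from RNA so lower well fluorescence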
SIAE primary = human SIAE inhibitors, primary screen, biochemical, fluorescence polarization, FP-Rh probe, 1536-well HTS | inhibition, % at 9.66 µM | 370,000 tested, 0.69% active | SIAE FP-Rh probe binding | Sialate O-acetylesterase (Homo sapiens), Q9HAT2 | AID 1053197, 2014;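 active = inhibition above a cutoff: mean of compounds within the control limits plus 3 SD of those, cut at about 17% in these data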;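 also: 0% = plate median of compound wells and 100% = probe without SIAE protein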
PRMT1 FP inh = PRMT1 methyltransferase inhibitors, primary screen, biochemical, fluorescence polarization. recombinant PRMT1, activity-based probe fluorescence polarization. inhibition, % at 2.79 µM. 370,000 tested, 1.3% active;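 active = inhibition above about 21% made by adding two undisclosed values, limit read from the data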
Target sequence (Q99873 whole entry, looked up): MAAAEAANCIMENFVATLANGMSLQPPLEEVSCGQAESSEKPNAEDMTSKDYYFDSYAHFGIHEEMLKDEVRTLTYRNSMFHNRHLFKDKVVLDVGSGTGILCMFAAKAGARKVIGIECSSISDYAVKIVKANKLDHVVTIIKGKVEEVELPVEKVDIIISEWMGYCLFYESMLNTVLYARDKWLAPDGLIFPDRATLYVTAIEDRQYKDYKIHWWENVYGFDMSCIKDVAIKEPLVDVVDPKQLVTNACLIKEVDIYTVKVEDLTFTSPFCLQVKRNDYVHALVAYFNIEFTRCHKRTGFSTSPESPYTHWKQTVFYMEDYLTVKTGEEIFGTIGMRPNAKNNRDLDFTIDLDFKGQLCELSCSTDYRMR
TCR-CD3 inh = inhibitors of human TCR-CD3 interaction, primary screen, biochemical, fluorescence, TAMRA-labeled TCR probe | T-cell receptor (TCR) | inhibition, % at 9.4 µM | 360,000 tested, 0.37% active; in the data active = inhibition above about 19%;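 also: recombinant mutant TCR 2C K166C tagged with TAMRA read by polarization; 0% = receptor in buffer alone and 100% = receptor with positive control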
rCAG bind conf = small molecules binding CAG repeat RNA – biochemical, fluorescence, confirmation. shares compounds with rCAG binder. r(CAG) RNA repeat, TO-PRO-1 dye displacement fluorescence. inhibition, % at 3 µM. 4,300 tested, 70% active;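 active = inhibition above a per-plate cutoff, the mean inhibition of sample wells plus 3 SD, cut at about 35% in these data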;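 also: loss of TO-PRO-1 fluorescence as compound displaces dye from 1x1 AA loop RNA; 0% = DMSO only wells and 100% = 100 µM mitoxantrone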
DNA CAG counter = displacement of TO-PRO-1 from CAG DNA duplex, counter-screen for rCAG RNA repeat binder project, biochemical, fluorescence, TO-PRO-1 dye, d(CAG) DNA oligo; shares compounds with rCAG binder; d(CAG) DNA oligo TO-PRO-1 dye displacement; inhibition, % at 3 µM; 4,300 tested, 94% active; AID 652068, 2013;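 active = inhibition above its plate's cutoff, the mean test-well inhibition plus 3 SD, cut at about 4.8% in these data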;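 also: 0% = DNA dye mix with DMSO and 100% = 100 µM mitoxantrone; hits displace the dye from DNA and so lower well fluorescence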
PRMT1 confirm = PRMT1 methyltransferase inhibitors, confirmation, biochemical, fluorescence polarization, triplicate; shares compounds with PRMT1 FP inh; recombinant His-PRMT1, activity-based probe fluorescence polarization; inhibition, % at 2.79 µM; 3,300 tested, 42% active; AID 687036, 2013;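 active = mean inhibition across replicates above the hit cutoff derived for the earlier primary screen, cut at about 22% in these data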
Numbers without * were called inactive; · = no result given.

SMILES	mABHD4 FP	rCAG binder	SIAE primary	PRMT1 FP inh	TCR-CD3 inh	rCAG bind conf	DNA CAG counter	PRMT1 confirm
CCOC(=O)C1=C(C)N=c2s/c(=C/c3cccc(OCC(=O)O)c3)c(=O)n2C1c1ccc(F)cc1 (stereo unspecified)	-23.3	71.5*	-15.8	40.7*	1.1	75.6*	38.0*	0.2
O=C(CCN1C(=O)/C(=C\c2ccco2)SC1=S)Nc1ccc(C(=O)O)c(O)c1	-2.8	86.4*	-0.7	38.6*	8.1	78.7*	37.0*	28.5*
COc1ccc(NS(=O)(=O)c2ccc(NS(=O)(=O)c3ccc(SC)cc3)cc2)c(OC)c1	7.5	37.7*	-4.7	0.5	3.1	42.9*	12.6*	·
NS(=O)(=O)c1ccc(-c2ccc(/C=N/NC(=O)c3ccc([N+](=O)[O-])cc3)o2)cc1	5.8	1.9	-1.4	-2.0	-0.5	·	·	·
COc1ccc([N+](=O)[O-])cc1NC(=O)CSc1ccc2ccccc2c1	-28.4	13.9	-2.6	1.8	5.4	·	·	·
Cc1ccc(Cc2c(-c3cccc(Br)c3)nc3ccc(Br)cn23)cc1	-2.2	37.8*	-3.0	-0.6	1.8	31.1	9.7*	·
CC1CN(S(=O)(=O)c2ccc(NC(=O)c3cc(-c4ccccc4O)n[nH]3)cc2)CC(C)O1 (stereo unspecified)	-79.4	37.0*	-24.1	1.1	6.5	27.9	14.0*	·
Cc1ccc(NC(=S)N(CCN2CCCCC2)Cc2ccco2)cc1	1.9	-1.6	-1.1	-1.6	1.9	·	·	·
CN(C)S(=O)(=O)c1cccc(-c2csc(N/N=C/c3ccco3)n2)c1	13.8	32.2	3.3	11.5	5.7	·	·	·
CCOc1ccc(NS(=O)(=O)c2ccc(NS(=O)(=O)c3ccc(SC)cc3)cc2)cc1	-38.6	48.6*	-32.0	3.8	-6.3	54.6*	18.2*	·
Cc1cc(NC(=S)N(Cc2cccc(Br)c2)CC2CCC(C(=O)O)CC2)ccc1Cl (stereo unspecified)	-56.4	46.3*	-1.2	-2.7	-0.7	63.7*	24.5*	·
Oc1c(Br)cc(C=Nc2ccc3nc(-c4ccccc4)[nH]c3c2)c(O)c1Br	30.9*	45.8*	17.8*	7.5	15.8	56.1*	25.0*	·
COc1ccc(CN(Cc2ccc(C(=O)O)cc2)C(=S)Nc2ccccc2C)cc1OC	-0.9	2.1	0.2	1.5	8.3	·	·	·
COc1cccc(/C=C2\SC(N)=NC2=O)c1OS(=O)(=O)c1ccccc1	0.1	-0.4	-0.9	1.4	-3.9	·	·	·
O=C(O)C(Cc1ccccc1)N1C(=O)/C(=C/c2ccccc2)SC1=S (stereo unspecified)	-3.4	53.0*	-2.6	1.7	-3.8	55.7*	19.7*	·
CCOC(=O)C1=CCN(S(=O)(=O)c2ccccc2F)C1c1ccccc1 (stereo unspecified)	2.4	1.1	-0.5	-2.0	-8.5	·	·	·
CC(C)c1ccc(/C=C/c2[nH]c(=O)[nH]c(=O)c2[N+](=O)[O-])cc1	-26.3	40.2*	-5.5	8.9	0.0	23.7	3.7	·
COc1ccc(NC(=O)C2Cc3cccc(OC)c3O/C2=N\O)cc1 (stereo unspecified)	3.6	-1.3	-9.4	0.9	-0.4	·	·	·
c1coc(-c2nc3c([nH]2)CCc2nonc2-3)c1	12.2	41.9*	-5.4	71.7*	16.6	8.7	2.6	-0.3
COC(=O)c1ccc(N2NC(=O)/C(=C/c3cc(OC)c(OC)c(OC)c3)C2=O)cc1	15.4	65.5*	-7.9	6.5	1.7	61.1*	20.1*	·
CC(/C=N/n1c(-c2ccc(Cl)cc2)n[nH]c1=S)=C\c1ccco1	0.0	39.0*	-4.5	27.5*	-8.2	38.6*	11.9*	14.6
CC(=O)Nc1ccc(S(=O)(=O)Nc2nc3ccccc3nc2N2CCOCC2)cc1	1.3	2.7	-3.9	5.7	-1.1	·	·	·
COc1ccccc1NC(=O)Nc1nnc(Cc2ccccc2F)s1	5.8	6.8	-1.1	-3.2	-1.8	·	·	·
O=C(OCC#CCSc1nnc(-c2cccc3ccccc23)o1)c1ccncc1	0.2	·	-5.0	1.9	·	·	·	·
CCOC(=O)C1=C(O)/C(=C\c2ccc(CNC(=O)C(=O)Nc3ccccc3)o2)N=C1C	24.1	46.4*	8.9	34.1*	7.0	39.4*	19.1*	22.7*
SMILES	mABHD4 FP	rCAG binder	SIAE primary	PRMT1 FP inh	TCR-CD3 inh	rCAG bind conf	DNA CAG counter	PRMT1 confirm
C#CCN(C)S(=O)(=O)c1ccc(N2CCCC2)cc1Br	4.2	-1.8	0.0	2.3	·	·	·	·
Cc1ccc(Cc2c(-c3ccc(C)cc3)nc3c(C)cc(Br)cn23)cc1	-22.4	41.4*	-2.7	1.5	-4.2	8.8	6.3*	·
Cc1ccc2nc(-c3ccc(NC(=O)CSc4nnc(-c5cccc(Cl)c5)n4Cc4ccco4)cc3)sc2c1	-65.0	44.8*	-76.5	47.1*	·	15.8	8.7*	12.5
CCCCCN(CCCCC)C(=O)C(CCC(=O)O)NC(=O)c1ccc(Cl)c(Cl)c1 (stereo unspecified)	-9.5	53.7*	2.8	-1.5	-2.9	51.6*	11.5*	·
CC(C)N(Cc1cn(Cc2ccccc2)nn1)S(=O)(=O)c1ccc(F)cc1Br	-0.8	-1.1	4.5	-7.8	·	·	·	·
Cn1c(Cc2csc(N)n2)nnc1SCC(=O)NC1CCCCC1	4.3	1.1	-1.5	-4.8	5.8	·	·	·
CCOc1ccc(/C=C/c2[nH]c(=O)[nH]c(=O)c2[N+](=O)[O-])cc1	-6.0	38.7*	-2.6	2.9	10.8	16.1	7.0*	·
Cc1ccc(NC(=S)NC(=O)/C=C/c2ccco2)c(O)c1	22.8	34.9*	7.7	27.9*	6.6	38.3*	15.2*	17.9
COC(=O)C1CN(Cc2cn(Cc3ccc(F)cc3)nn2)CCS(=O)(=O)N1Cc1ccc(C)cc1 (stereo unspecified)	2.7	2.1	1.8	-1.5	·	·	·	·
COC/C=C/C1=CC2=CC(=O)C(C)(OC(=O)C3CCCC3)C(=O)C2=CO1 (stereo unspecified)	21.7	50.3*	3.8	46.4*	8.6	29.6	15.4*	24.4*
O=C(O)c1cc(N/N=C/c2ccc(-c3ccc(F)cc3)o2)ccc1Cl	23.9	55.7*	4.6	34.4*	-3.1	38.1*	11.8*	0.3
